# Laboratory results from ChEMBL document CHEMBL5058577, “EUbOPEN Chemogenomics Library 2 (Multiplex)” (2022).
# Test system: Fibroblast
# Assay: Multiplex assay against human fibroblast
# Assay type: toxicity, cell-based
# Summary of the method: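 Live cells carried four stains from seeding: Hoechst33342, BioTracker Green Microtubule Cytoskeleton Dye, MitoTracker Red and Annexin V Alexa Fluor 680. They were imaged on a CQ1 microscope at 37°C and 5% CO2 after compound addition. Using CellPathfinder machine-learning gating, cells were split into Hoechst high-intensity objects or normal cells, normal cells into healthy, pyknosed or fragmented nuclei, and pyknosed cells into mitotic or apoptotic; tubulin, mitochondrial-mass and membrane-permeability phenotypes are per cents of healthy-nucleus cells.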
# [1] = 12 h, 1 µM, compound concentration 1 uM, replicate 1
# [2] = 12 h, 1 µM, compound concentration 1 uM, replicate 2
# [3] = 12 h, 10 µM, compound concentration 10 uM, replicate 1
# [4] = 12 h, 10 µM, compound concentration 10 uM, replicate 2
# [5] = 24 h, 1 µM, compound concentration 1 uM, replicate 1
# [6] = 24 h, 1 µM, compound concentration 1 uM, replicate 2
# [7] = 24 h, 10 µM, compound concentration 10 uM, replicate 1
# [8] = 24 h, 10 µM, compound concentration 10 uM, replicate 2
# [9] = 48 h, 1 µM, compound concentration 1 uM, replicate 1
# [10] = 48 h, 1 µM, compound concentration 1 uM, replicate 2
# [11] = 48 h, 10 µM, compound concentration 10 uM, replicate 1
# [12] = 48 h, 10 µM, compound concentration 10 uM, replicate 2
compound,measurement,setting,value
CCCCC[C@H](O)/C=C/[C@H]1[C@H](O)CC(=O)[C@@H]1CCCCCCC(=O)O [ALPROSTADIL],Population Apoptotic (%),[1],61%
same,Population Fragmented Nuclei (%),[1],16%
same,Population Healthy Nuclei (%),[1],71%
same,Population Hoechst High Intensity Objects (%),[1],0%
same,Population Membrane Permeable-Phenotype (%),[1],0%
same,Population Mitochondria Different-Phenotype (%),[1],1%
same,Population Mitotic Cells (%),[1],38%
same,Population Normal (%),[1],99%
same,Population Pyknosed Nuclei (%),[1],12%
same,Population Tubulin-Different-Phenotype (%),[1],12%
same,Total Cell Count,[1],150
same,Population Apoptotic (%),[2],43%
same,Population Fragmented Nuclei (%),[2],23%
same,Population Healthy Nuclei (%),[2],57%
same,Population Hoechst High Intensity Objects (%),[2],4%
same,Population Membrane Permeable-Phenotype (%),[2],10%
same,Population Mitochondria Different-Phenotype (%),[2],2%
same,Population Mitotic Cells (%),[2],56%
same,Population Normal (%),[2],95%
same,Population Pyknosed Nuclei (%),[2],18%
same,Population Tubulin-Different-Phenotype (%),[2],38%
same,Total Cell Count,[2],169
same,Population Apoptotic (%),[3],36%
same,Population Fragmented Nuclei (%),[3],7%
same,Population Healthy Nuclei (%),[3],75%
same,Population Hoechst High Intensity Objects (%),[3],5%
same,Population Membrane Permeable-Phenotype (%),[3],2%
same,Population Mitochondria Different-Phenotype (%),[3],4%
same,Population Mitotic Cells (%),[3],63%
same,Population Normal (%),[3],94%
same,Population Pyknosed Nuclei (%),[3],17%
same,Population Tubulin-Different-Phenotype (%),[3],26%
same,Total Cell Count,[3],136
same,Population Apoptotic (%),[4],34%
same,Population Fragmented Nuclei (%),[4],25%
same,Population Healthy Nuclei (%),[4],43%
same,Population Hoechst High Intensity Objects (%),[4],16%
same,Population Membrane Permeable-Phenotype (%),[4],11%
same,Population Mitochondria Different-Phenotype (%),[4],1%
same,Population Mitotic Cells (%),[4],65%
same,Population Normal (%),[4],83%
same,Population Pyknosed Nuclei (%),[4],31%
same,Population Tubulin-Different-Phenotype (%),[4],45%
same,Total Cell Count,[4],146
same,Population Apoptotic (%),[5],25%
same,Population Fragmented Nuclei (%),[5],15%
same,Population Healthy Nuclei (%),[5],73%
same,Population Hoechst High Intensity Objects (%),[5],0%
same,Population Membrane Permeable-Phenotype (%),[5],0%
same,Population Mitochondria Different-Phenotype (%),[5],1%
same,Population Mitotic Cells (%),[5],75%
same,Population Normal (%),[5],99%
same,Population Pyknosed Nuclei (%),[5],10%
same,Population Tubulin-Different-Phenotype (%),[5],15%
same,Total Cell Count,[5],147
same,Population Apoptotic (%),[6],43%
same,Population Fragmented Nuclei (%),[6],22%
same,Population Healthy Nuclei (%),[6],53%
same,Population Hoechst High Intensity Objects (%),[6],2%
same,Population Membrane Permeable-Phenotype (%),[6],8%
same,Population Mitochondria Different-Phenotype (%),[6],8%
same,Population Mitotic Cells (%),[6],56%
same,Population Normal (%),[6],97%
same,Population Pyknosed Nuclei (%),[6],24%
same,Population Tubulin-Different-Phenotype (%),[6],40%
same,Total Cell Count,[6],165
same,Population Apoptotic (%),[7],63%
same,Population Fragmented Nuclei (%),[7],14%
same,Population Healthy Nuclei (%),[7],69%
same,Population Hoechst High Intensity Objects (%),[7],2%
same,Population Membrane Permeable-Phenotype (%),[7],0%
same,Population Mitochondria Different-Phenotype (%),[7],2%
same,Population Mitotic Cells (%),[7],36%
same,Population Normal (%),[7],97%
same,Population Pyknosed Nuclei (%),[7],15%
same,Population Tubulin-Different-Phenotype (%),[7],19%
same,Total Cell Count,[7],147
same,Population Apoptotic (%),[8],30%
same,Population Fragmented Nuclei (%),[8],27%
same,Population Healthy Nuclei (%),[8],45%
same,Population Hoechst High Intensity Objects (%),[8],13%
same,Population Membrane Permeable-Phenotype (%),[8],16%
same,Population Mitochondria Different-Phenotype (%),[8],3%
same,Population Mitotic Cells (%),[8],69%
same,Population Normal (%),[8],86%
same,Population Pyknosed Nuclei (%),[8],26%
same,Population Tubulin-Different-Phenotype (%),[8],59%
same,Total Cell Count,[8],157
same,Population Apoptotic (%),[9],32%
same,Population Fragmented Nuclei (%),[9],18%
same,Population Healthy Nuclei (%),[9],62%
same,Population Hoechst High Intensity Objects (%),[9],1%
same,Population Membrane Permeable-Phenotype (%),[9],1%
same,Population Mitochondria Different-Phenotype (%),[9],4%
same,Population Mitotic Cells (%),[9],67%
same,Population Normal (%),[9],98%
same,Population Pyknosed Nuclei (%),[9],18%
same,Population Tubulin-Different-Phenotype (%),[9],30%
same,Total Cell Count,[9],152
same,Population Apoptotic (%),[10],55%
same,Population Fragmented Nuclei (%),[10],26%
same,Population Healthy Nuclei (%),[10],51%
same,Population Hoechst High Intensity Objects (%),[10],3%
same,Population Membrane Permeable-Phenotype (%),[10],6%
same,Population Mitochondria Different-Phenotype (%),[10],8%
same,Population Mitotic Cells (%),[10],44%
same,Population Normal (%),[10],96%
same,Population Pyknosed Nuclei (%),[10],21%
same,Population Tubulin-Different-Phenotype (%),[10],44%
same,Total Cell Count,[10],162
same,Population Apoptotic (%),[11],62%
same,Population Fragmented Nuclei (%),[11],11%
same,Population Healthy Nuclei (%),[11],62%
same,Population Hoechst High Intensity Objects (%),[11],2%
same,Population Membrane Permeable-Phenotype (%),[11],1%
same,Population Mitochondria Different-Phenotype (%),[11],7%
same,Population Mitotic Cells (%),[11],37%
same,Population Normal (%),[11],97%
same,Population Pyknosed Nuclei (%),[11],26%
same,Population Tubulin-Different-Phenotype (%),[11],34%
same,Total Cell Count,[11],144
same,Population Apoptotic (%),[12],48%
same,Population Fragmented Nuclei (%),[12],33%
same,Population Healthy Nuclei (%),[12],44%
same,Population Hoechst High Intensity Objects (%),[12],16%
same,Population Membrane Permeable-Phenotype (%),[12],13%
same,Population Mitotic Cells (%),[12],51%
same,Population Normal (%),[12],83%
same,Population Pyknosed Nuclei (%),[12],22%
same,Population Tubulin-Different-Phenotype (%),[12],60%
CN1CCN(c2ccc(Nc3c4ccccc4nc4ccccc34)cc2)CC1.Cl.Cl.O,Population Apoptotic (%),[1],47%
same,Population Fragmented Nuclei (%),[1],15%
same,Population Healthy Nuclei (%),[1],69%
same,Population Hoechst High Intensity Objects (%),[1],1%
same,Population Membrane Permeable-Phenotype (%),[1],0%
same,Population Mitochondria Different-Phenotype (%),[1],3%
same,Population Mitotic Cells (%),[1],52%
same,Population Normal (%),[1],98%
same,Population Pyknosed Nuclei (%),[1],14%
same,Population Tubulin-Different-Phenotype (%),[1],23%
same,Total Cell Count,[1],135
same,Population Apoptotic (%),[2],44%
same,Population Fragmented Nuclei (%),[2],28%
same,Population Healthy Nuclei (%),[2],56%
same,Population Membrane Permeable-Phenotype (%),[2],5%
same,Population Mitochondria Different-Phenotype (%),[2],5%
same,Population Mitotic Cells (%),[2],56%
same,Population Pyknosed Nuclei (%),[2],15%
same,Population Tubulin-Different-Phenotype (%),[2],34%
same,Total Cell Count,[2],160
same,Population Apoptotic (%),[3],91%
same,Population Fragmented Nuclei (%),[3],42%
same,Population Healthy Nuclei (%),[3],49%
same,Population Hoechst High Intensity Objects (%),[3],8%
same,Population Membrane Permeable-Phenotype (%),[3],0%
same,Population Mitochondria Different-Phenotype (%),[3],47%
same,Population Mitotic Cells (%),[3],8%
same,Population Normal (%),[3],91%
same,Population Pyknosed Nuclei (%),[3],8%
same,Population Tubulin-Different-Phenotype (%),[3],90%
same,Total Cell Count,[3],158
same,Population Apoptotic (%),[4],66%
same,Population Fragmented Nuclei (%),[4],65%
same,Population Healthy Nuclei (%),[4],29%
same,Population Hoechst High Intensity Objects (%),[4],16%
same,Population Membrane Permeable-Phenotype (%),[4],4%
same,Population Mitochondria Different-Phenotype (%),[4],13%
same,Population Mitotic Cells (%),[4],33%
same,Population Normal (%),[4],83%
same,Population Pyknosed Nuclei (%),[4],4%
same,Population Tubulin-Different-Phenotype (%),[4],79%
same,Total Cell Count,[4],177
same,Population Apoptotic (%),[5],70%
same,Population Fragmented Nuclei (%),[5],21%
same,Population Healthy Nuclei (%),[5],65%
same,Population Hoechst High Intensity Objects (%),[5],0%
same,Population Membrane Permeable-Phenotype (%),[5],0%
same,Population Mitochondria Different-Phenotype (%),[5],2%
same,Population Mitotic Cells (%),[5],29%
same,Population Normal (%),[5],99%
same,Population Pyknosed Nuclei (%),[5],12%
same,Population Tubulin-Different-Phenotype (%),[5],12%
same,Total Cell Count,[5],139
same,Population Apoptotic (%),[6],60%
same,Population Fragmented Nuclei (%),[6],29%
same,Population Healthy Nuclei (%),[6],57%
same,Population Membrane Permeable-Phenotype (%),[6],3%
same,Population Mitochondria Different-Phenotype (%),[6],7%
same,Population Mitotic Cells (%),[6],40%
same,Population Normal (%),[6],100%
same,Population Tubulin-Different-Phenotype (%),[6],39%
same,Total Cell Count,[6],155
same,Population Apoptotic (%),[7],77%
same,Population Fragmented Nuclei (%),[7],47%
same,Population Healthy Nuclei (%),[7],39%
same,Population Hoechst High Intensity Objects (%),[7],16%
same,Population Membrane Permeable-Phenotype (%),[7],1%
same,Population Mitochondria Different-Phenotype (%),[7],66%
same,Population Mitotic Cells (%),[7],22%
same,Population Normal (%),[7],83%
same,Population Pyknosed Nuclei (%),[7],12%
same,Population Tubulin-Different-Phenotype (%),[7],94%
same,Total Cell Count,[7],206
same,Population Apoptotic (%),[8],60%
same,Population Fragmented Nuclei (%),[8],69%
same,Population Healthy Nuclei (%),[8],27%
same,Population Hoechst High Intensity Objects (%),[8],21%
same,Population Membrane Permeable-Phenotype (%),[8],6%
same,Population Mitochondria Different-Phenotype (%),[8],34%
same,Population Mitotic Cells (%),[8],40%
same,Population Normal (%),[8],78%
same,Population Pyknosed Nuclei (%),[8],3%
same,Population Tubulin-Different-Phenotype (%),[8],84%
same,Total Cell Count,[8],205
same,Population Apoptotic (%),[9],66%
same,Population Fragmented Nuclei (%),[9],23%
same,Population Healthy Nuclei (%),[9],70%
same,Population Hoechst High Intensity Objects (%),[9],1%
same,Population Membrane Permeable-Phenotype (%),[9],0%
same,Population Mitochondria Different-Phenotype (%),[9],4%
same,Population Mitotic Cells (%),[9],33%
same,Population Normal (%),[9],98%
same,Population Pyknosed Nuclei (%),[9],6%
same,Population Tubulin-Different-Phenotype (%),[9],26%
same,Total Cell Count,[9],144
same,Population Apoptotic (%),[10],55%
same,Population Fragmented Nuclei (%),[10],25%
same,Population Healthy Nuclei (%),[10],68%
same,Population Membrane Permeable-Phenotype (%),[10],1%
same,Population Mitotic Cells (%),[10],44%
same,Population Pyknosed Nuclei (%),[10],5%
same,Total Cell Count,[10],157
same,Population Apoptotic (%),[11],68%
same,Population Fragmented Nuclei (%),[11],71%
same,Population Healthy Nuclei (%),[11],15%
same,Population Hoechst High Intensity Objects (%),[11],45%
same,Population Membrane Permeable-Phenotype (%),[11],15%
same,Population Mitochondria Different-Phenotype (%),[11],30%
same,Population Mitotic Cells (%),[11],31%
same,Population Normal (%),[11],54%
same,Population Pyknosed Nuclei (%),[11],12%
same,Population Tubulin-Different-Phenotype (%),[11],25%
same,Total Cell Count,[11],235
same,Population Apoptotic (%),[12],0%
same,Population Fragmented Nuclei (%),[12],88%
same,Population Healthy Nuclei (%),[12],11%
same,Population Hoechst High Intensity Objects (%),[12],38%
same,Population Membrane Permeable-Phenotype (%),[12],25%
same,Population Mitochondria Different-Phenotype (%),[12],12%
same,Population Mitotic Cells (%),[12],0%
same,Population Normal (%),[12],61%
same,Population Pyknosed Nuclei (%),[12],0%
same,Population Tubulin-Different-Phenotype (%),[12],56%
same,Total Cell Count,[12],236
